Data reported in ChEMBL document CHEMBL1127580 (J Med Chem, 1994).

Legend:
[1] = target: Sodium-dependent dopamine transporter (Rattus norvegicus) (UniProt P23977); experiment: Inhibitory effect of [3H]cocaine binding when pre incubation was conducted under reduced lighting; set-up: concentration or dose not given beside the values
Method in brief: (§1)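 Ligand (final 100 μM or as indicated, in DMSO or H2O) or vehicle preincubated 5 min with rat striatal membranes, either under reduced lighting or 4 in. from a UV source. […] Remaining binding expressed as percent of control.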

[2] = target: Sodium-dependent dopamine transporter (Rattus norvegicus) (UniProt P23977); experiment: Inhibitory effect of [3H]cocaine binding when pre incubation was conducted under ultraviolet light; set-up: concentration or dose not given beside the values; method in brief: as §1
[3] = target: Sodium-dependent dopamine transporter (Rattus norvegicus, UniProt P23977); experiment: Tested for inhibition of [3H]cocaine binding to rat striatal P2 membranes; format: cell membranes, Membrane
Sodium-dependent dopamine transporter, sequence (P23977 whole entry): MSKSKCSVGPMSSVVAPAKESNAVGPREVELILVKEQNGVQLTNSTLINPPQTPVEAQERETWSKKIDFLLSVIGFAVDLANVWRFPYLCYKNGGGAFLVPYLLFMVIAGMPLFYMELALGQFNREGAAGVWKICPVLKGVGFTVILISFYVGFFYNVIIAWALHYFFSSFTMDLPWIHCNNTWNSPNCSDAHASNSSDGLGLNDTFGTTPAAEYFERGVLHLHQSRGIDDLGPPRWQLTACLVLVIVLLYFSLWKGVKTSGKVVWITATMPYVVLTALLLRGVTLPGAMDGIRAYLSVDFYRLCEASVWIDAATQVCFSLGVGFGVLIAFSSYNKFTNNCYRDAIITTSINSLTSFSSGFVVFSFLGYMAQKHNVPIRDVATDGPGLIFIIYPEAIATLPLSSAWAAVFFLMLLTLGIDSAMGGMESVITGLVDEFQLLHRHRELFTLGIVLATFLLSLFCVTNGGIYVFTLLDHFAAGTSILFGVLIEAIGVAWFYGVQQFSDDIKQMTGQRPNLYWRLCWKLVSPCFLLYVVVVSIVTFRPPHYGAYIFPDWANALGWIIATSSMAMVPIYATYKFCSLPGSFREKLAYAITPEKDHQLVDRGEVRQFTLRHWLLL
Method in brief: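 Fresh rat striatal P2 membranes in 10 mM Na2HPO4/0.25 M sucrose, pH 7.4, 200 μg protein. Filtration on PEI-soaked GF/B filters.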

Rattus norvegicus [4] = species on record: Rattus norvegicus; experiment: Tested for inhibition of [3H]-dopamine uptake into rat striatal synaptosomes; format: functional; conditions: Brain
Rattus norvegicus [5] = species on record: Rattus norvegicus; experiment: Tested for inhibition of [3H]dopamine uptake into rat striatal synaptosomes; format: functional; conditions: Brain

Sodium-dependent dopamine transporter (Rattus norvegicus), sequence (P23977 whole entry): as above

`COC(=O)C1C(OC(=O)Nc2ccc(N=C=S)cc2)C[C@H]2CCC1N2C` (some centres undefined) was tested, and the Control [1] was 12.3%, the Control [2] was 18.5% and the IC50 [3] was 260 nM. For the same compound, the IC50 (Rattus norvegicus [4]) was 490 nM.

With `COC(=O)C1C(OC(=O)Nc2cccc(N=[N+]=[N-])c2)C[C@H]2CCC1N2C` (some centres undefined) the Control [1] was 102%, the Control [2] was 39.1% and the IC50 [3] was 630 nM. For the same compound, the IC50 (Rattus norvegicus [4]) was 3900 nM.

Compound `COC(=O)C1C(OC(=O)Nc2ccc(N=[N+]=[N-])cc2)C[C@H]2CCC1N2C` (some centres undefined) has a Control [1] of 86.3%, a Control [2] of 32.5% and an IC50 [3] of 1000 nM. For the same compound, the IC50 (Rattus norvegicus [4]) was 1180 nM.

`COC(=O)[C@@H]1C2CC[C@@H](C[C@@H]1OC(=O)c1ccccc1)N2C` (single isomer, unassigned) [COCAINE] was tested, and the Control [1] was 138%, the Control [2] was 74.1% and the IC50 (Rattus norvegicus [4]) was 210 nM.

`COC(=O)C1C(OC(=O)Nc2cccc(N=C=S)c2)C[C@H]2CCC1N2C` (some centres undefined) was tested, and the IC50 (Rattus norvegicus [5]) was 4900 nM, the Control [1] was 33.4% and the Control [2] was 29.1%. The IC50 [3] was 960 nM.
